In one assay the test system is CCRF-CEM. Nature of the assay: Concentration that causes morphological changes in noninfected CEM-SS cells. In kind it is functional. The following applies: Homo sapiens, read-out: TC50 (the source's name).
Assay [1] concerns Human immunodeficiency virus 1. Nature of the assay: In Vitro Anti-HIV activity of the compound. Type of assay: functional. The following applies: read-out: ED50 (the source's name).
Assay [2] relates to MCF7. In words: In vitro Antineoplastic Activity against Adriamycin resistant Human Breast adenocarcinoma MCF7-Adr Cell lines. In kind it is functional, cell-based.
Assay [3] relates to MCF7. In words: In vitro Neoplastic Anti Activity against Human Breast adenocarcinoma MCF-7 Cell lines. In kind it is functional, cell-based.
The subject of assay [4] is A549. Nature of the assay: In vitro Antineoplastic Activity against Human non small cell lung carcinoma A549 Cell lines. Type of assay: functional, cell-based.
The subject of assay [5] is HT-29. Nature of the assay: In vitro Neoplastic Anti Activity in Human Colon adenocarcinoma HT-29 Cell lines. Type of assay: functional, cell-based.
Assay [6] has as its system A121. Nature of the assay: In vitro Antineoplastic Activity against Human ovarian carcinoma A121 Cell lines. Type of assay: functional, cell-based.
In assay [7] the test system is L1210. In words: In vitro inhibition of AdoMetDC derived from L1210 Murine Leukemia Cells. Type of assay: functional. The following applies: Mus musculus, read-out: ID50 (the source's name).
In assay [8] the test system is Mus musculus. In words: Ratio of number of mice cured to that of total treated with the compound at 100 mg/kg for 7 days. Type of assay: functional.
For assay [9], the system named is Mus musculus. Nature of the assay: Ratio of number of mice cured to that of total treated with the compound at 10 mg/kg for 3 days. In kind it is functional.
The subject of assay [10] is Mus musculus. In words: Ratio of number of mice cured to that of total treated with the compound at 25 mg/kg for 3 days. In kind it is functional.
The test system of assay [11] is Mus musculus. In words: Ratio of number of mice cured to that of total treated with the compound at 25 mg/kg for 7 days. Type of assay: functional.
Assay [12] relates to Mus musculus. In words: Ratio of number of mice cured to that of total treated with the compound at 50 mg/kg for 3 days. Type of assay: functional.
Assay [13] has as its system Mus musculus. Nature of the assay: Ratio of number of mice cured to that of total treated with the compound at 50 mg/kg for 7 days. Type of assay: functional.
Assay [14] has as its system Trypanosoma brucei rhodesiense. Nature of the assay: In vitro antitrypanosomal activity against Trypanosomal 243 As 10e-3 (KETRI)strain. Type of assay: functional, organism-based.
Assay [15] relates to Trypanosoma brucei rhodesiense. Nature of the assay: In vitro antitrypanosomal activity against Trypanosomal 269 (KETRI)strain. Type of assay: functional, organism-based.
The test system of assay [16] is Trypanosoma brucei brucei. Nature of the assay: In vitro antitrypanosomal activity against Trypanosomal 110 (EATRO)strain. Type of assay: functional, organism-based.
The test system of assay [17] is Trypanosoma brucei rhodesiense. Nature of the assay: In vitro antitrypanosomal activity against Trypanosomal 243 (KETRI)strain. In kind it is functional, organism-based.
For assay [18], the system named is Trypanosoma brucei brucei. In words: Mean survival days against T.b. peritoneal administration at 10 mg/kg for 3 days. In kind it is functional.
The subject of assay [19] is Trypanosoma brucei brucei. In words: Mean survival days against T.b. peritoneal administration at 25 mg/kg for 3 days. In kind it is functional.
Assay [20] has as its system Trypanosoma brucei brucei. In words: Mean survival days against T.b. peritoneal administration at 50 mg/kg for 3 days. In kind it is functional.
Assay [21] concerns Trypanosoma brucei rhodesiense. Nature of the assay: Mean survival days against T.b. rhodesiense KETRI 243 tested in mice after intra peritoneal administration at 100 mg/kg for 7 days. In kind it is functional.
Assay [22] relates to Trypanosoma brucei rhodesiense. In words: Mean survival days against T.b. rhodesiense KETRI 243 tested in mice after intra peritoneal administration at 25 mg/kg for 7 days. In kind it is functional.
The subject of assay [23] is Trypanosoma brucei rhodesiense. Nature of the assay: Mean survival days against T.b. rhodesiense KETRI 243 tested in mice after intra peritoneal administration at 50 mg/kg for 7 days. In kind it is functional.
Assay [24] in a line: Differential selectivity as the ratio of TC50 value to that of EC50 value. In kind it is functional. The method in brief:
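Syncytial plaque assay: log-phase CEM-SS cells were PBS-washed and plated at 50 000 per well in serum-free RPMI-1640 on poly-L-lysine-coated wells (30 min, 37 °C). They were inoculated with HIV-1 (60–90 PFU) for 120 min, then overlaid with compound in growth medium (2-fold dilutions, 0.00015–20 μM). A second overlay followed on day 3, with 5 days total. EC50 is 50% inhibition of plaque formation. TC50 is morphological change in noninfected CEM-SS cells.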

Assay [25] concerns L1210. In words: In vitro Neoplastic Activity against L1210 mucerine leukemia Cell lines. Type of assay: functional, cell-based. To be noted: Mus musculus. In outline: (§1)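 SRB growth assay. Cell lines were grown as monolayers in RPMI-1640 with 5% FCS, 5% NuSerum IV, 20 mM HEPES and 2 mM glutamine, and seeded at 400–1200 cells/well. They attached for 15–18 h before drug. Ten concentrations over 5 logs were tested, with final DMSO ≤0.25%. Exposure was 72 h at 37 °C. Cells were TCA-fixed, stained with sulforhodamine B and read at OD 570 nm. IC50 is 50% growth inhibition.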

Assay [26] deals with MCF7. Nature of the assay: In vitro Anti Neoplastic Activity against Human Breast adenocarcinoma MCF-7 Cell lines. Type of assay: functional, cell-based. In outline:
as §1

The subject of assay [27] is HT-29. In words: In vitro Anti Neoplastic Activity in Human Colon adenocarcinoma HT-29 Cell lines. Type of assay: functional, cell-based. In outline:
as §1

The test system of assay [28] is A121. Nature of the assay: In vitro Anti Neoplastic Activity against Human ovarian carcinoma A121 Cell lines. In kind it is functional, cell-based. The method in brief: as §1
For assay [29], the system named is L1210. In words: In vitro inhibition of AdoMetDC derived from L1210 Murine Leukemia Cells at a dose of 100 uM. In kind it is functional. To be noted: Mus musculus.
Assay [30] has as its system L1210. Nature of the assay: In vitro Anti Neoplastic Activity against L1210 murine leukemia Cell lines. In kind it is functional, cell-based. The following applies: Mus musculus. The method in brief:
as §1

The test system of assay [31] is Trypanosoma brucei brucei. Nature of the assay: In vitro anti trypanosomal activity against Trypanosomal 110 (EATRO)strain. Type of assay: functional, organism-based.
The subject of assay [32] is Trypanosoma brucei rhodesiense. Nature of the assay: In vitro anti trypanosomal activity against Trypanosomal 243 (KETRI)strain. In kind it is functional, organism-based.
Assay [33] deals with A549. Nature of the assay: In vitro Anti Neoplastic Activity against Human non small cell lung carcinoma A549 Cell lines. Type of assay: functional, cell-based. The method in brief:
as §1

In assay [34] the test system is MCF7. In words: In vitro Anti Neoplastic Activity against Adriamycin resistant Human Breast adenocarcinoma MCF7-Adr Cell lines. In kind it is functional, cell-based. In outline: as §1
Assay [35] relates to MCF7. In words: In vitro anti Neoplastic Activity against Adriamycin resistant Human Breast adenocarcinoma MCF7-Adr Cell lines. In kind it is functional, cell-based. In outline: as §1
The test system of assay [36] is MCF7. Nature of the assay: In vitro anti Neoplastic Activity against Human Breast adenocarcinoma MCF-7 Cell lines. Type of assay: functional, cell-based. The method in brief: as §1
For assay [37], the system named is A549. In words: In vitro anti Neoplastic Activity against Human non small cell lung carcinoma A549 Cell lines. Type of assay: functional, cell-based. The method in brief: as §1
The test system of assay [38] is HT-29. Nature of the assay: In vitro anti Neoplastic Activity in Human Colon adenocarcinoma HT-29 Cell lines. Type of assay: functional, cell-based. In outline:
as §1

Assay [39] relates to A121. In words: In vitro anti Neoplastic Activity against Human ovarian carcinoma A121 Cell lines. Type of assay: functional, cell-based. In outline:
as §1

For assay [40], the system named is Trypanosoma brucei rhodesiense. Nature of the assay: In vitro anti trypanosomal activity against Trypanosomal 243 As 10e-3 (KETRI)strain. Type of assay: functional, organism-based.
In assay [41] the test system is Trypanosoma brucei rhodesiense. In words: In vitro anti trypanosomal activity against Trypanosomal 269 (KETRI)strain. Type of assay: functional, organism-based.

From ChEMBL document CHEMBL1135645, “Synthesis and evaluation of analogues of 5'-([(Z)-4-amino-2-butenyl]methylamino)-5'-deoxyadenosine as inhibitors of tumor cell growth, trypanosomal growth, and HIV-1 infectivity” (J Med Chem, 2002) come the findings set out here.

By inhibition is commonly meant the drop in the measured response relative to a control, in per cent. A high value points to strong suppression.

In the case of `CN(C/C=C\CN)C[C@H]1O[C@@H](n2cnc3c(N)ncnc32)[C@H](O)[C@@H]1O`, the CC50 in the assay with CCRF-CEM is less than 6.25 µM. Also, in [1], the EC50 worked out at 0.93 µM. Besides, the IC50 was 200 µM with MCF7 [2]; more than 100 µM with MCF7 [3]; 3 µM in the assay on A549 [4]; more than 100 µM with HT-29 [5]; more than 100 µM in the assay on A121 [6]; 0.078 µM with L1210 [7]. For the same molecule, the IC50 in assay [14] came to 0.1 µM; in [15], 0.22 µM; in assay [16] it was 0.1 µM; in assay [17], 0.04 µM. Further, the No. cured/total in the assay on Mus musculus [8] was 4; in the assay with Mus musculus [9], 4; with Mus musculus [10], 5; in the assay on Mus musculus [11], 2; in the assay on Mus musculus [12], 5; in the assay on Mus musculus [13] it was 2. The MSD in [18] is 12 days; in assay [19], more than 34 days; in [20], more than 34 days; in assay [21] it was 32 days; in assay [22] it was 31 days; in assay [23], 31.3 days. Besides, the Selectivity in assay [24] was 6.7.
As to `CN(C/C=C\CN)CC1OC(n2cnc3c(N)ncnc32)CC1O` (centres undefined), the IC50 in the assay on L1210 [7] is 20 µM; in the assay with L1210 [25], 500 µM; in [14], 30 µM; in assay [15], 74 µM; in assay [16], 4.2 µM; in [17] it was 2.9 µM.
In the case of `CN(C/C=C\CN)CC(CO)OC(CO)n1cnc2c(N)ncnc21` (centres undefined), the IC50 is 63 µM in the assay on MCF7 [26]; 112 µM with HT-29 [27]; 41 µM in the assay with A121 [28]; more than 600 µM in the assay with L1210 [30]; 16 µM in [31]; 15 µM in [32]. Also, the figures for the IC50 with A549 [33] and in the assay with MCF7 [34] were more than 100 µM and 78 µM, respectively. Moreover, the inhibition at 100 µM in the assay on L1210 [29] came out at 27%.
Turning to `CN(C/C=C\CN)CCOCn1cnc2c(N)nc(N)nc21`, the IC50 in the assay on MCF7 [35], in the assay on MCF7 [36], in the assay on A549 [37], in the assay with HT-29 [38], in the assay with A121 [39] and in the assay on L1210 [7] was more than 100 µM throughout. The IC50 in assay [40] came to 0.96 µM; in [41], 11 µM; in [31] it was 10 µM; in assay [32], 6.6 µM.
With `CC(=O)OCC(CN(C)C/C=C\CN)OC(COC(C)=O)n1cnc2c(N)ncnc21` (centres undefined), the IC50 in the assay with MCF7 [26] was more than 100 µM; in the assay on HT-29 [27], more than 100 µM; with A121 [28], more than 100 µM; in [40], 2.9 µM; in assay [41], 3.8 µM; in assay [31] it was 1.8 µM. The IC50 was 4.6 µM in assay [32], more than 100 µM with A549 [33] and more than 100 µM in the assay with MCF7 [34].
